In ChEMBL document CHEMBL4371016, “Proline- and Arginine-Rich Peptides as Flexible Allosteric Modulators of Human Proteasome Activity” (J Med Chem, 2019) one finds IC50, Ki and Activity data, which are given here for 7 compounds.

Structures are written as SMILES. Residues, ends and D or L forms follow the SMILES beside them.

The target of series [1] is T1, Proteasome Macropain subunit MB1 (Homo sapiens, UniProt P28074).
T1 sequence (P28074 whole entry): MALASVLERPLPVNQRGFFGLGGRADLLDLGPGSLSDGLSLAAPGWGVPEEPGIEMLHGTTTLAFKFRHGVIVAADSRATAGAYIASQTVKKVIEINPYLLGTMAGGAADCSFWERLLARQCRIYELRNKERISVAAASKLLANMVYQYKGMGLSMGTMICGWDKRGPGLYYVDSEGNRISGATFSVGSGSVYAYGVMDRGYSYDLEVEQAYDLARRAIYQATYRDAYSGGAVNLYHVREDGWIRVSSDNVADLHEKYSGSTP
In words: Negative allosteric modulation of SDS-activated human erythrocytes 20S proteasome chymotrypsin like activity using Suc-LLVY-AMC as substrate measured every 2 mins up to 60 mins by fluorescence assay. Put shortly:
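1.4 nM CP (0.001 mg/mL) in 50 mM Tris-HCl pH 8.0, activated with 0.005% SDS where stated, otherwise latent. Suc-LLVY-AMC at 100 μM final. AMC fluorescence read every 2 min up to 60 min at 37 °C. Activity relative to DMSO-treated enzyme, from at least three independent replicates. Peptide stocks 10 mM in DMSO.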

For series [2], the target named is T1, Proteasome Macropain subunit MB1. In words: Non-competitive mixed-type inhibition of SDS-activated human erythrocytes 20S proteasome chymotrypsin like activity using Suc-LLVY-AMC as substrate measured every 2 mins up to 60 mins by fluorescence assay. Put shortly: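 SDS-activated CP at 1.4 nM. Suc-LLVY-AMC varied from 20 to 200 μM at inhibitor levels of 0.05, 0.1 and 0.2 μM. Fluorescence read kinetically at 37 °C. […] Three independent replicates.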

Series [3] has the same target. In words: Negative allosteric modulation of 1 uM Rpt5-activated human erythrocytes 20S proteasome chymotrypsin like activity using Suc-LLVY-AMC as substrate measured every 1 min up to 60 mins by fluorescence assay. Put shortly: (§1)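 Suc-LLVY-AMC at 100 μM final. AMC fluorescence read every 1 min for 60 min at 37 °C. Activity relative to DMSO vehicle, at least three independent replicates.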

The target is the same in series [4]. In words: Negative allosteric modulation of 10 uM Rpt5-activated human erythrocytes 20S proteasome chymotrypsin like activity using Suc-LLVY-AMC as substrate measured every 1 min up to 60 mins by fluorescence assay. Put shortly:
as §1

In another series the test system is Fibroblast. In words: Cytotoxicity against human primary fibroblasts assessed as effect on cell viability up to 20 uM after 24 hrs by WST1 assay. The class given is cell-based. The gist of the method: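 Primary human fibroblasts GM04390 in DMEM with 10% heat-inactivated FBS and antibiotics, at 3% O2, 5% CO2, 37 °C; seeded at 100 000 cells/mL, switched to Optimem at 24 h, exposed at 48 h to 0.1–20 μM peptide or DMSO for 24 h. Viability read by WST-1 (10% reagent, 4 h), absorbance 450 nm.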
(In general: Tetrazolium dyes change colour on reduction, which living cells bring about.)

For orientation: IC50 means the concentration at which inhibition is half-maximal. As a reminder, the Ki is the dissociation constant of the complex between target and ligand, obtained from inhibition or displacement. Higher therefore signals lower affinity. For the compound `CC(C)C[C@H](NC(=O)[C@H](Cc1ccc(O)cc1)NC(=O)[C@H](CCCNC(=N)N)NC(=O)[C@H](CCCNC(=N)N)NC(=O)[C@@H](N)CCCNC(=N)N)C(=O)N1CCC[C@H]1C(=O)N[C@@H](CCCNC(=N)N)C(=O)N[C@@H](Cc1c[nH]c2ccccc12)C(=O)NCC(N)=O` (H-RRRYLPRWG-NH2), the half-maximal inhibitory concentration (IC50) in series [1] (read-out: IC50) was 0.082 µM. This compound also returned a Ki in series [2] of 0.0101 µM.
As for `CC(C)C[C@H](NC(=O)[C@H](Cc1ccc(O)cc1)NC(=O)[C@@H]1CCCN1C(=O)[C@@H]1CCCN1C(=O)[C@H](CCCNC(=N)N)NC(=O)[C@@H]1CCCN1C(=O)[C@H](CCCNC(=N)N)NC(=O)[C@H](CCCNC(=N)N)NC(=O)[C@@H](N)CCCNC(=N)N)C(=O)N1CCC[C@H]1C(=O)N[C@@H](CCCNC(=N)N)C(=O)N[C@@H](Cc1c[nH]c2ccccc12)C(=O)NCC(=O)O` (H-RRRPRPPYLPRWG-OH), the IC50 in series [1] (read-out: IC50) was 0.05 µM; in series [3], 0.56 µM; in series [4], 0.5 µM. Moreover, the affinity in series [2], expressed as Ki, was 0.0048 µM.
Regarding `CC(C)C[C@H](NC(=O)[C@H](Cc1ccc(O)cc1)NC(=O)[C@@H]1CCCN1C(=O)[C@@H]1CCCN1C(=O)[C@H](CCCNC(=N)N)NC(=O)[C@@H]1CCCN1C(=O)[C@H](CCCNC(=N)N)NC(=O)[C@H](CCCNC(=N)N)NC(=O)[C@@H](N)CCCNC(=N)N)C(=O)N1CCC[C@H]1C(=O)N[C@@H](CCCNC(=N)N)C(=O)N[C@@H](Cc1ccccc1)C(=O)NCC(=O)O` (H-RRRPRPPYLPRFG-OH), in series [1] (read-out: IC50), the concentration for half-maximal inhibition (IC50) is 0.099 µM.
Turning to `CC(C)C[C@H](NC(=O)[C@@H]1CCCN1C(=O)[C@@H]1CCCN1C(=O)[C@@H]1CCCN1C(=O)[C@@H]1CCCN1C(=O)[C@H](CCCNC(=N)N)NC(=O)[C@H](CCCNC(=N)N)NC(=O)[C@@H](N)CCCNC(=N)N)C(=O)N[C@@H](Cc1ccc(O)cc1)C(=O)N[C@@H](C)C(=O)O` (H-RRRPPPPLYA-OH), the 50% inhibitory concentration (IC50) entry in series [1] is given as “Not Active”.
On to `CC(C)C[C@H](NC(=O)[C@H](Cc1ccc(O)cc1)NC(=O)[C@H](CCCNC(=N)N)NC(=O)[C@H](CCCNC(=N)N)NC(=O)[C@@H](N)CCCNC(=N)N)C(=O)N1CCC[C@H]1C(=O)N[C@@H](CCCNC(=N)N)C(=O)N[C@@H](Cc1c[nH]c2ccccc12)C(=O)NCC(=O)O` (H-RRRYLPRWG-OH), for which the half-maximal inhibitory concentration (IC50) in series [1] (read-out: IC50) was found to be 0.111 µM.
In the case of `CC(C)C[C@H](NC(=O)[C@H](Cc1ccc(O)cc1)NC(=O)[C@@H]1CCCN1C(=O)[C@@H]1CCCN1C(=O)[C@H](CCCNC(=N)N)NC(=O)[C@@H]1CCCN1C(=O)[C@H](CCCNC(=N)N)NC(=O)[C@H](CCCNC(=N)N)NC(=O)[C@@H](N)CCCNC(=N)N)C(=O)N1CCC[C@H]1C(=O)N[C@@H](CCCNC(=N)N)C(=O)N[C@@H](Cc1c[nH]c2ccccc12)C(=O)NCC(N)=O` (H-RRRPRPPYLPRWG-NH2), the IC50 in series [1] (read-out: IC50) is 0.113 µM.
As to `C[C@H](NC(=O)[C@H](Cc1ccc(O)cc1)NC(=O)[C@H](Cc1ccc(O)cc1)NC(=O)[C@@H]1CCCN1C(=O)[C@@H]1CCCN1C(=O)[C@@H]1CCCN1C(=O)[C@@H]1CCCN1C(=O)[C@H](CCCNC(=N)N)NC(=O)[C@H](CCCNC(=N)N)NC(=O)[C@@H](N)CCCNC(=N)N)C(=O)O` (H-RRRPPPPYYA-OH), the IC50 result in series [1] is recorded as “Not Active”. The Activity entry in the series on Fibroblast is listed as “Non-Toxic”.
